From PubChem BioAssay
dFosB activator = activators of delta FosB homodimer, primary screen, biochemical, fluorescence polarization, TAMRA-CDK5 oligo, single point. Protein FosB (Mus musculus), P13346. purified delta FosB; percent of positive-control signal above neutral wells. activation, % at 25 µM. 340,000 compounds, 0.99% hits;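 active = mean activation above about 17%, with every replicate also reaching it, limit read from the data, passing the limit was not always enough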
SR-BI DiI inh = inhibitors of SR-BI mediated HDL lipid uptake, primary screen, ldlA[mSR-BI] cells, fluorescence, single point; inhibition, % at 12.5 µM; ldlA[mSR-BI] CHO cells, DiI-HDL uptake fluorescence, 3 h; 320,000 compounds, 0.96% hits; AID 488896, 2010; Scavenger receptor class B member 1 (Mus musculus), Q61009;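 active = mean replicate inhibition of at least 70% and a set share of replicates each scoring 70 or more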;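 note: 0% = median of neutral control wells and 100% = median of positive control wells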
Target sequence (Q61009 whole entry, looked up): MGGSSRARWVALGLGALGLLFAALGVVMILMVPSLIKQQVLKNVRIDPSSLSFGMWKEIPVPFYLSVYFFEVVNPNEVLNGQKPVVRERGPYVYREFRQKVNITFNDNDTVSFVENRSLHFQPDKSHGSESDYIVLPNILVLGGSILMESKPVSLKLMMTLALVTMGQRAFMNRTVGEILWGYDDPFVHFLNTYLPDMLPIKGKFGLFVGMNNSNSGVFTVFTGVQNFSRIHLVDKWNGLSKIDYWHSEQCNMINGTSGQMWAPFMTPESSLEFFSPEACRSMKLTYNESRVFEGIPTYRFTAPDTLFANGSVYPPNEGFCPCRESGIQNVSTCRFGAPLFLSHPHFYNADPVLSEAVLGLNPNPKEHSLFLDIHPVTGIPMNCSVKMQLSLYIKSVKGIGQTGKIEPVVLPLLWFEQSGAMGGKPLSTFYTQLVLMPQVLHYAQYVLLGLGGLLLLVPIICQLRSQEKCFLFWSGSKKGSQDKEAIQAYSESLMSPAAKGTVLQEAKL
SR-BI uptake up = activators of SR-BI mediated DiI-HDL uptake, primary screen, ldlA[mSR-BI] CHO cells, DiI fluorescence; 320,000 compounds, 0.096% hits; 3 h; 100 = double the neutral-control signal; activation, % at 12.5 µM;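 active = mean replicate activation of at least 60% and every replicate at or above 60%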;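 note: 0% = median plate neutral-control signal and 100% = twice that signal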
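Assay system: LDL receptor-deficient CHO ldlA cells overexpressing murine SR-BI / Medium: BSA-supplemented, HEPES-buffered Ham's F12, pH 7.4 / Probe or stimulus: DiI-labelled HDL at 10 µg/mL final / Timing: compound with DiI-HDL co-incubation, 3 h at 37 °C / Technique: bottom-read cell fluorescence after medium removal, ex 550/em 595 nm / Measure: HDL uptake via cellular fluorescence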
PvdQ inh = P. aeruginosa PvdQ acylase inhibitors, primary screen, biochemical, fluorescence, plate reader and imaging, single point; purified PvdQ acylase; AID 488965, 2010; inhibition, % at 10 µM; PvdQ acylase [Pseudomonas aeruginosa LESB58]; 340,000 compounds, 0.063% hits; in the data active = inhibition above about 30%, passing the limit was not always enough;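 note: 0% = vehicle neutral wells and 100% = reference inhibitor wells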
Ecoli rRNA inh = reduced GFP signal of wild-type E. coli, primary screen, bacterial rRNA inhibitor project, GFP/RFP fluorescence, OD600, single point | E. coli WT GFP vs humanized-ribosome RFP mutants, 24 h; stronger effect = lower value; DMSO median 0, no signal -100 | GFP signal change (wild-type ribosome), % (test concentration not listed) | 350,000 compounds, 1.6% hits;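 active = significant combined selectivity score with lowered wild-type GFP, culture density cut under 30%, mutant RFP and density less affected; inactive = any of these conditions unmet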
Xi reactivation = activators of inactive X chromosome reactivation, primary screen, imaging, XiGFP fibroblasts, GFP high-content imaging, set 2; XiGFP mouse fibroblasts, % GFP-positive cells imaging, 3 d; cells co-treated with 5-aza-dC sensitizer; scaled so ellipticine positive control = 100%; activation, % at 7.58 µM; 360,000 compounds, 0.055% hits; AID 743238, 2013;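 active = mean normalized replicate activation at least 10% and every replicate at or above 10%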;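 note: 0% = median of on-plate neutral control wells and 100% = ellipticine 6 µM median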
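System: 68-5-11 XiGFP fibroblast line; Timing: 3 days compound exposure; Compound dosing: one concentration, pinned; Benchmarks: positive control ellipticine, 6 µM final; Buffer or medium: DMEM containing 5-aza-dC.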
The depositor's hits bear a star; x = no result given. Rows were chosen to be rich in hits. Some 2.6% of all compounds tested hit in one or more screens of this group.

SMILES | dFosB activator | SR-BI DiI inh | SR-BI uptake up | PvdQ inh | Ecoli rRNA inh | Xi reactivation
CCN(C(=O)CSc1nc(C)nc2sc(C)c(C)c12)C1CCS(=O)(=O)C1 (configuration not stated) | -13 | 9 | -9 | 1 | 13 | 0
COc1ccc(NC(=O)Cn2nnc(C(=O)NCc3cccs3)c2N)cc1 | 14 | 1 | -1 | -2 | 16 | 0
C[C@@H]1CCCCO[C@@H](CN(C)CC2CC2)[C@H](C)CN([C@@H](C)CO)C(=O)c2cc(NC(=O)Nc3cccc4ccccc34)ccc2O1 | x | x | x | x | 0 | 0
CC12CCC(C(=O)NNC(=O)c3ccc(Br)cc3)(OC1=O)C2(C)C (configuration not stated) | -2 | -16 | 16 | -4 | 12 | 0
O=C(Cc1csc(NC(=O)Nc2ccc(Cl)cc2)n1)NCc1cccnc1 | -8 | 35 | -35 | -9 | -32* | 0
COc1cc(Nc2nc3ccccc3nc2NS(=O)(=O)c2ccc([N+](=O)[O-])cc2)cc(OC)c1OC | -15 | 58 | -58 | 7 | 4 | 0
CC(=O)C12OC1CC1C3CCC4=CC(=O)CCC4(C)C3CCC12C (configuration not stated) | -8 | -20 | 20 | -5 | -23* | 0
Cc1c(Br)c([N+](=O)[O-])nn1CC(=O)Nc1nccs1 | 4 | 13 | -13 | -11 | 15 | 0
Cc1[nH]n(-c2ccccc2)c(=O)c1N=Nc1ccc(F)cc1 | -17 | 44 | -44 | -8 | 6 | 0
CC(=O)c1ccc(OCC(C)C)c(CC(C(N)=O)C(N)=O)c1 | -3 | 10 | -10 | -1 | 8 | x
CC1=C(C(=O)N(C)C)CC(CC(=O)NCc2cccc3ccccc23)C(=O)N1CCC1=CCCCC1 (configuration not stated) | x | x | x | x | -27* | 0
C[C@H]1CN([C@@H](C)CO)C(=O)c2cccc(NC(=O)Nc3ccc(C(F)(F)F)cc3)c2O[C@@H]1CN(C)C(=O)NC1CCCCC1 | x | x | x | x | -5 | -1
C=CC(=O)N1C/C(=C/c2ccccc2)C(=O)/C(=C\c2ccccc2)C1 | -12 | 5 | -5 | 4 | -44* | 0
COc1cc(C)cc2c1OC(c1ccccc1)CC2=O (configuration not stated) | -11 | 6 | -6 | -3 | -4 | 0
Cc1ccccc1NC(=O)Nc1nnc([C@@H]2C[C@H](O)[C@@H](CO)O2)s1 | x | x | x | x | 7 | 0
Cc1noc(C)c1S(=O)(=O)Nc1ccccc1Oc1ccccc1 | -5 | 14 | -14 | -19 | -22* | 0
O=c1[nH]c2cc3c(cc2cc1C(c1nnnn1C1CCCC1)N1CCCc2ccccc21)OCCO3 (configuration not stated) | -5 | -9 | 9 | -7 | x | x
CCC(=O)N1CC2(C1)CN(Cc1cc(F)ccc1F)[C@H](CO)c1[nH]c3cc(OC)ccc3c12 | x | x | x | x | -4 | 0
O=C(N/N=C/c1cc(Cl)ccc1O)c1cccnc1 | -10 | 70* | -70 | -3 | -22 | 0
O=C(OCc1nc2ccccc2s1)c1ccco1 | -2 | -22 | 22 | 46* | -7 | 0
Cc1ccc(-c2nc(CS(=O)CC(=O)NCCCN3CC(C)CC(C)C3)c(C)o2)cc1 (configuration not stated) | -10 | -8 | 8 | 9 | 3 | 22*
CNC(=S)N1CCN(c2nc(-c3ccc(Cl)cc3)cs2)CC1 | -3 | 44 | -44 | 2 | -25* | 0
COc1ccc(S(=O)(=O)NCc2ccc3c(c2)OCO3)cc1C | -2 | 5 | -5 | 13 | -20 | x
CCOC(=O)c1cccc(-c2c(-c3ccccc3)ncc3cc(OC)c(OC)cc23)c1 | -8 | 28 | -28 | -6 | -6 | 0
Nc1cc(Cl)ccc1Oc1ccc2ccccc2c1 | 4 | 15 | -15 | 2 | -24* | x
SMILES | dFosB activator | SR-BI DiI inh | SR-BI uptake up | PvdQ inh | Ecoli rRNA inh | Xi reactivation
COc1ccc(N2CCN(CCCNC(=O)C3CCC(CNc4nc(=S)[nH]c5ccccc45)CC3)CC2)cc1 (configuration not stated) | -1 | 46 | -46 | -1 | 15 | 0
CCOC(=O)C1CCN(c2ccc([N+](=O)[O-])cc2)CC1 | -5 | -27 | 27 | 37* | -14 | 0
COc1ccc(NC(=O)Nc2cccc3c2O[C@@H](CN(C)S(=O)(=O)c2ccc(OC)cc2)[C@@H](C)CN([C@@H](C)CO)C3=O)cc1 | x | x | x | x | 2 | 0
COc1ccc(S(=O)(=O)NCc2ccco2)c2ccccc12 | -10 | 20 | 3 | 4 | -26* | x
CS(=O)(=O)N1CCN(c2ccccc2NC(=S)NC(=O)c2ccco2)CC1 | -13 | 37 | -37 | -11 | -28* | 0
COc1cccc(CNC(=O)N2CCN(c3ccccc3Cl)CC2)c1 | -14 | 9 | -9 | -9 | x | 0
Cc1ccccc1NC(=O)COC(=O)CNC(=O)c1sc2ccccc2c1Cl | -12 | -11 | 11 | -10 | -2 | 0
O=C(CN1C2CCCC1CC(NC(=O)c1ccccc1)C2)Nc1ccccc1C(F)(F)F (configuration not stated) | -15 | -4 | 4 | 1 | -41* | 0
Cc1cccc(-c2ccc3[nH]c4c(c3c2)CCN2C[C@@H]([C@H](C)O)[C@@H](N(C)C(=O)Nc3ccc(F)cc3)C[C@@H]42)c1 | x | x | x | x | -22* | x
CN1/C(=C\C(=O)COC(=O)Cn2nnc(-c3ccccc3)n2)C(C)(C)c2ccccc21 | 52* | -56 | 56 | 0 | x | x
CC1(C(=O)NS(=O)(=O)c2ccc(Cl)cc2)CCN1C(=O)CCc1ccc(Cl)cc1Cl (configuration not stated) | x | x | x | x | -30* | 0
C[C@H](CO)N1C[C@H](C)[C@H](CN(C)C)Oc2c(NC(=O)Nc3ccc(F)cc3)cccc2C1=O | x | x | x | x | 4 | 0
O=C(Nc1cccc(-c2csc(Nc3cccc(C(F)(F)F)c3)n2)c1)c1ccccc1 | 0 | 78* | -78 | -9 | -10 | 0
